Sampled rows, rich in hits. Any-hit rate of the full collection: about 2.2%.
PMI act satM6P = human PMI activators, high substrate, primary screen, biochemical, fluorescence intensity, near-saturating mannose 6-phosphate. hit rate 0.34% among 190,000. coupled PMI enzyme assay, resazurin fluorescence, 20 min; hits give high values; 1 = untreated enzyme, 0 = substrate-free blank. activation factor at 20 µM. Mannose-6-phosphate isomerase (Homo sapiens), P34949;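 active = activation factor of 2 or more at 20 µM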
Target sequence (P34949 whole entry, looked up): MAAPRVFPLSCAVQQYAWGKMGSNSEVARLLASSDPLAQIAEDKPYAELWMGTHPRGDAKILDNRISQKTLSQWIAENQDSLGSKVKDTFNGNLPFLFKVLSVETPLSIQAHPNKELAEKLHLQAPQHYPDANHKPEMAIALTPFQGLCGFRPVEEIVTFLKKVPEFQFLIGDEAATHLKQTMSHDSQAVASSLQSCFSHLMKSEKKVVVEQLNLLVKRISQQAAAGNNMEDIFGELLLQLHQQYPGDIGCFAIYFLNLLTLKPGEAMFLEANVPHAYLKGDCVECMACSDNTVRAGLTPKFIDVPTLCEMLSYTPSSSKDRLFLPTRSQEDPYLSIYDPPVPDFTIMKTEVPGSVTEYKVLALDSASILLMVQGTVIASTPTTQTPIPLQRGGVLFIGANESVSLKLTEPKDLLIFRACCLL
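Test system – human PMI in coupled enzyme assay · Timing – 20 min incubation at room temperature · Detection – Diaphorase-driven resazurin-to-resorufin fluorescence, excitation 544, emission 590 nm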
Diaph act CS = compounds boosting diaphorase resazurin reduction – biochemical, uHTS, resorufin fluorescence, counter-screen for diaphorase-coupled primary assays, primary screen; Diaphorase/resazurin coupled assay, 16 min; hits give high values; 1 = vehicle wells, 0 = NADH-free wells; activation factor at 20 µM; hit rate 0.005% among 190,000;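 active = diaphorase activity raised at least twofold by the compound at 20 µM; inactive = activation factor below 2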
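System – purified diaphorase enzyme from Clostridium kluyveri · Input – enzyme 0.07 U/mL final · Also added – final NADH 0.114 mM, resazurin 0.1 mM · Measured by – fluorescence of resorufin, 544 nm excitation, 590 nm emission · Timing – 16 min enzyme reaction, ambient temperature · Measure – resorufin increase flagging diaphorase activators or reducers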
PMI act = activators of human PMI, primary screen, biochemical, fluorescence intensity, near-Km mannose 6-phosphate | Mannose-6-phosphate isomerase (Homo sapiens), P34949 | purified human PMI, coupled resazurin fluorescence, 20 min; hits give high values; 1 = vehicle control, 0 substrate-free wells | activation factor at 20 µM | hit rate 0.005% among 190,000;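 active = activation factor of 2 or more at 20 µM, relative to plate controls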
ROMK mod = ROMK potassium channel modulators, primary screen, cell-based, thallium flux, MLSMR library; hit rate 2% among 130,000; Tet-inducible ROMK, thallium flux fluorescence; actives lie on both sides; B-score at 10 µM;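 active = signal ratio slope over the read window, or its plate-corrected B-score, at least 3 SD from the plate mean, either direction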;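 note: B-score of the F/F0 ratio slope over 7 to 12 s after thallium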
Diaph inh CS = diaphorase inhibitors and chemical oxidizers, primary screen, counter-screen for diaphorase-coupled primary assays, biochemical, uHTS, resorufin fluorescence; inhibition, % at 20 µM; hit rate 0.69% among 190,000; diaphorase resazurin-to-resorufin fluorescence, NADH, 16 min; bacterial (C. kluyveri) enzyme, not human;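 active = primary screen inhibition at 20 µM above a set limit, cut at about 50% in these data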;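 note: plate controls were DMSO with full reaction for no effect and wells lacking NADH for full effect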
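System: Bacterial diaphorase enzyme (C. kluyveri) | Incubation: 16-min room-temperature incubation before reading | Benchmarks: No-NADH positive control and DMSO neutral control | Measured by: Resorufin fluorescence 544/590 nm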
G6PDH counter = L. mesenteroides G6PDH inhibitors, counter-screen for G6PDH-coupled screening assays, biochemical, Leuconostoc mesenteroides enzyme; glucose-6-phosphate dehydrogenase [Leuconostoc mesenteroides]; Purified L. mesenteroides G6PDH, diaphorase/resazurin coupled fluorescence, 45 min; inhibition, % at 5 µM; hit rate 0.12% among 200,000; AID 1020, 2008; in the data active = inhibition above about 50%
* marks the source's active call; other numbers are inactive results; x = no result shown.

SMILES | PMI act satM6P | Diaph act CS | PMI act | ROMK mod | Diaph inh CS | G6PDH counter
O=C(O)CCCN1C(=O)/C(=C\c2ccco2)SC1=S | 0.4 | 0.4 | 0.7 | -0.052 | 59* | 14
On1c2c(c3c4nonc4ccc31)CCCC2 | 0.4 | 0.4 | 0.5 | -2.7 | 56* | 47
CC(C)c1ccc(/C=N/Nc2cc(N3CCOCC3)nc(N3CCOCC3)n2)cc1 | 0.3 | 0.4 | 0.2 | -0.24 | 63* | 24
COc1ccccc1-n1nc(C)c(-c2ccccc2)c1N | 1 | 1 | 1.1 | -1.1 | 1 | -3
COc1ccccc1N1CCN(/N=C/c2ccc(O)c(O)c2)CC1 | 0.6 | 0.3 | 0.3 | 0.37 | 70* | 38
CC(=O)/C(C#N)=C1\NC(=O)C(Cc2ccc(C)c(Cl)c2)S1 (centres undefined) | x | x | x | 1.1 | x | x
CC(C)c1ccc(S(=O)(=O)/N=C2/C=C(Sc3ncn[nH]3)C(=O)c3ccccc32)cc1 | 0.2 | 0.8 | 0 | -2.6* | 24 | 22
CCN(CC)c1ccc(/C=C/C(=O)c2cccnc2)cc1 | 0.8 | 0.8 | 0.9 | -0.65 | 17 | 8
COc1cc2c(cc1OC)CN(c1nc(CN3CCOCC3)nc3sc4c(c13)CCCC4)CC2 | 0.9 | 0.8 | 0.9 | -2.4 | 25 | -10
CCOC(=O)C1CCCN(CC(=O)NC2=Nc3ccccc3N=C(C)C2c2ccccc2)C1 (centres undefined) | 0.9 | 0.9 | 0.9 | -2.1* | 12 | -18
O=C(c1ccccc1)c1coc2c1C(=O)c1ccccc1C2=O | 0.7 | 1.2 | 1.4 | 1.2 | -16 | 53*
CCCCn1c(N)c(C(=S)NC(=O)CC(C)(C)C)c(=O)n(C)c1=O | 0.8 | 0.4 | 0.8 | x | 62* | -6
CCCCc1ccc(NC(=S)NCCc2ccc(S(N)(=O)=O)cc2)cc1 | 1 | 0.9 | 0.9 | -0.29 | 10 | 11
O=[N+]([O-])c1ccc(/C=C/C2=NN(c3ccccc3)C(c3ccco3)C2)o1 (centres undefined) | 1.1 | 0.9 | 1.2 | -0.05 | 9 | 1
Clc1cccc(Cl)c1/C=N\Nc1nccs1 | 1 | 1 | 1 | x | 1 | 7
Cc1cccc2cc(C(c3nnnn3CC3CCCO3)N3CCCC4(CCCCC4)C3)c(=O)[nH]c12 (centres undefined) | 0.9 | 0.7 | 1 | x | 31 | 6
CC1CCN(S(=O)(=O)c2cc([N+](=O)[O-])ccc2Cl)CC1 | 0.9 | 0.8 | 1 | -1.2 | 18 | 18
O=C(COC(=O)c1cnccn1)c1ccc(Cl)cc1 | 1 | 1 | 1.1 | 0.63 | 3 | -7
COc1ccc(NC(=O)CSc2nnc(Cn3cnc4ccccc43)o2)cc1 | 0.9 | 0.9 | 1 | 1.2 | 11 | 8
Cn1ncc2c(N3CCC(Cc4ccccc4)CC3)ncnc21 | 1 | 0.9 | 0.9 | 0.49 | 14 | 10
COc1cccc(N=Nc2c(N)[nH]n3c(=O)cc(-c4ccccc4)nc23)c1 | 1 | 0.9 | 0.9 | 0.79 | 10 | 7
CCOC(=O)c1c(C)n(C)c2ccc(O)c(CN(CC)CC)c12 | 0.9 | 0.8 | 0.8 | 0.73 | 21 | 6
CCn1c(=O)n(CC)c2cc(S(N)(=O)=O)ccc21 | 1 | 0.8 | 0.9 | x | 20 | 6
COCCn1c(SCc2nc3sc(C(=O)OC)c(C)c3c(=O)[nH]2)nc2ccccc21 | 1.2 | 1.1 | 1.2 | x | -5 | 7
CCOC(=O)c1cccc(COC(=O)c2cccc(-c3nnc(-c4ccccc4)o3)c2)c1 | 1 | 0.9 | 0.8 | -0.18 | 14 | 9
SMILES | PMI act satM6P | Diaph act CS | PMI act | ROMK mod | Diaph inh CS | G6PDH counter
CC(C)COc1cccc(C(=O)NC(=S)NCc2cccnc2)c1 | 0.8 | 0.5 | 0.8 | x | 51* | -11
O=C(N/N=C/c1cc([N+](=O)[O-])ccc1O)C1CCCCC1 | 0.9 | 0.4 | 0.7 | x | 56* | 16
C=CCN(c1ccc(Cl)cc1)S(=O)(=O)c1cccc(C(=O)O)c1 | 1.1 | 1 | 1.2 | 0.3 | 5 | 2
Cn1c(CN2CCOCC2)nc2cc(NC(=O)COc3ccc([N+](=O)[O-])cc3)ccc21 | 1 | 1 | 1 | -1 | -4 | 0
N#Cc1c(NCCO)nc(NCc2ccccc2)c2c1CCN(Cc1ccccc1)C2 | 0.4 | 0.4 | 0.4 | x | 59* | 38
O=C(NNC(=O)C1C2CCC(C2)C1C(=O)O)c1cccc(Cl)c1 (centres undefined) | 1.1 | 0.9 | 1.1 | -1 | 8 | 4
O=C1c2ccccc2C(=O)N1/N=C/c1ccc(O)c(O)c1 | 0.9 | 0.5 | 0.6 | 0.74 | 52* | 12
O=C(NCC1COc2ccccc2O1)C1CCCN(S(=O)(=O)c2cccc3nsnc23)C1 (centres undefined) | 0.8 | 0.7 | 0.8 | -2.5* | 27 | 6
O=c1[nH]c(Cc2ccccn2)nc2scc(-c3ccccc3Cl)c12 | 2.1* | 1 | 1.8 | 0.54 | 1 | 6
CCN(Cc1ccncc1)Cc1c(O)ccc2ccccc12 | 0.3 | 0.4 | 0.5 | 0.0011 | 64* | 28
c1coc(-c2nn3c(-c4ccco4)nnc3s2)c1 | 1 | 0.7 | 1 | -0.32 | 35 | 5
CC(C)C(c1nnnn1Cc1ccco1)N1CCN(C2CCCC2)CC1 (centres undefined) | 0.9 | 0.9 | 0.9 | -1.1 | 14 | 11
CCOc1ccccc1NC(=S)NC(=O)CCCOc1ccc(Cl)cc1Cl | 0.9 | 0.8 | 0.8 | 1 | 18 | 10
O=C1C(=O)N(c2ccccc2)C(c2ccccc2[N+](=O)[O-])/C1=C(\O)c1ccccc1 (centres undefined) | 0.9 | 0.5 | 0.9 | 0.68 | 51* | 13
CC(=O)Nc1ccc(N(C(=O)Cn2nnc3ccccc32)C(C(=O)NC2CCCC2)c2ccc(O)c(O)c2)cc1 (centres undefined) | 0.7 | 0.4 | 0.4 | -0.71 | 56* | 37
CC(C)(C)C(=O)CNCC(=O)C(C)(C)C | 2.1* | 1.2 | 1.8 | 1.3 | -23 | 12
COc1ccc2c(C)cc(=S)[nH]c2c1 | 2.5* | 0.8 | 1.6 | 0.6 | 16 | 3
Cc1cc(C)c(C#N)c(SCc2[nH]nc3c2C(c2ccc(F)cc2)C(C#N)=C(N)O3)n1 (centres undefined) | 0.8 | 0.5 | 0.9 | -0.61 | 46 | -5
CC1=Nc2ccccc2/C1=C/c1sc(=S)n(-c2cccc(C(=O)O)c2)c1O | 0.7 | 0.7 | 0.9 | -4.6* | 26 | 5
